Assay outcomes as filed in PubChem.
An excerpt weighted towards active compounds, which were near 1.5% of everything screened.
EBI2 block – EBI2 receptor antagonists, beta-arrestin recruitment, primary screen, cell-based, luminescence, 7a,25-OHC stimulation, uHTS; AID 651636, 2012; 360,000 tested, 0.81% active; 7a,25-OHC stimulated; inhibition, % at 5 µM; G-protein coupled receptor 183 (Homo sapiens), P32249; in the data active = inhibition above about 38%;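 also: enzyme fragment complementation signal reports receptor beta-arrestin coupling in cells; 0% = agonist plus DMSO wells and 100% = wells without agonist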
APJ ag – agonists of human apelin receptor APJ, primary screen, CHO-K1 cells, PathHunter beta-arrestin, luminescence. P35414. 0% DMSO wells, 100% apelin. activation, % at 20 µM. 330,000 tested, 0.11% active;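 active = activation more than six SD over the plate average, tested at 20 µM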;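 also: 0% = DMSO alone and 100% = apelin-13 at 10 nM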
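assay system = CHO-K1 APJ beta-arrestin complementation cell line | input = cell density 1000 per well | dosing = compound 20 µM once, DMSO 1% | timing = compound 90 min 25 °C, reagent 1 h | measured by = luminescence from split beta-galactosidase complementation, Galacton Star/Emerald II substrate | read-out basis = APJ agonist activity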
CXCR6 block – CXCR6 receptor inhibitors, primary screen, cell-based, beta-arrestin, luminescence, CHO-K1 PathHunter, 1536-well; 360,000 tested, 0.36% active; C-X-C chemokine receptor type 6 (Homo sapiens), O00574; AID 602244, 2012; inhibition, % at 20 µM; in the data active = inhibition above about 34%, passing the limit was not always enough;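 also: antagonist mode with CXCL16 agonist at 10 nM final; 0% = 10 nM CXCL16 with DMSO and 100% = unstimulated wells without agonist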
Target sequence (O00574 whole entry, looked up): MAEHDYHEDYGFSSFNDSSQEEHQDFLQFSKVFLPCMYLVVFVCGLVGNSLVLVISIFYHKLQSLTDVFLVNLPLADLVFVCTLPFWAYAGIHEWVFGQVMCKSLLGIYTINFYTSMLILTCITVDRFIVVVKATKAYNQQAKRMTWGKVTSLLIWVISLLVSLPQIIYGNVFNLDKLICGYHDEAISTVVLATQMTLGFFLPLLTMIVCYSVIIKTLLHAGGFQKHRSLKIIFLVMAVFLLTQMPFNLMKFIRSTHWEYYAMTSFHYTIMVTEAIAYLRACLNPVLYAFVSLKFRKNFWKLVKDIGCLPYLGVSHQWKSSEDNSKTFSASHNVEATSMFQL
CCR6 antagonist – CCR6 receptor antagonists, primary screen, cell-based, CHO-K1, luminescence, beta-arrestin, uHTS; C-C chemokine receptor type 6 (Homo sapiens), P51684; CHO-K1 CCR6 PathHunter beta-arrestin, CCL20-stimulated; inhibition, % at 20 µM; 340,000 tested, 0.49% active;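 active = compounds whose inhibition of the agonist-driven luminescence signal at 20 µM reaches about 50%, limit read from the data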;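 also: cells stimulated with CCL20 at 14 nM final; plate controls were DMSO with CCL20 for no effect and DMSO without agonist for full effect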
APJ antag – antagonists of human apelin receptor APJ, primary screen, CHO-K1 cells, beta-arrestin complementation, luminescence. 330,000 tested, 0.32% active. P35414. inhibition, % at 20 µM;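 active = inhibition above about 40% at 20 µM, limit read from the data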;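 also: cells challenged with 10 nM apelin-13 agonist together with compound; plate controls were apelin-13 plus DMSO wells for no effect and DMSO wells lacking apelin-13 for full effect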
EBI2 antag conf – EBI2 antagonist hit retest, beta-arrestin, confirmation, cell-based, single concentration, luminescence, 7a,25-OHC stimulation. shares compounds with EBI2 block. 7a,25-OHC antagonism. inhibition, % at 5 µM. 2,400 tested, 29% active. AID 651997, 2013;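 active = inhibition of at least 50%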
EBI2 agonist – EBI2 agonist activity of antagonist hits, confirmation, counter-screen for EBI2 antagonist project, cell-based, single concentration, agonist mode, luminescence | EBI2-expressing cells, 60 min; 0% vehicle, 100% 7α,25-dihydroxycholesterol control | 2,400 tested, under 10 active | activation, % at 5 µM | AID 652000, 2013 | shares compounds with EBI2 block;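 active = activation of at least 50%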
bGal cs – E. coli beta-galactosidase enzyme inhibition, confirmation, counter-screen for EBI2 antagonist project, biochemical, luminescence, single concentration. 2,400 tested, 1% active. inhibition, % at 5 µM. shares compounds with EBI2 block. AID 652176, 2013. purified beta-galactosidase, luminescent Galacton Star, 15 min;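 active = replicate-average signal at least 3 plate SD below neutral wells, shown as high inhibition, flagging enzyme-inhibiting false positives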;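 also: 0% = DMSO wells with enzyme and 100% = wells lacking enzyme; higher means stronger loss of beta-gal luminescence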
An asterisk follows results filed as active.

What do the screens show for `COc1ccccc1N1CCN(C(=S)NC(=O)/C=C/c2ccc(F)cc2)CC1`?
EBI2 block: 54*; APJ ag: -5; CXCR6 block: 5; CCR6 antagonist: 14; APJ antag: 4; EBI2 antag conf: 35; EBI2 agonist: 0; bGal cs: 9

Results for Cc1ccc(C(C[N+](=O)[O-])c2c(C)[nH]n(-c3ccccc3)c2=O)cc1 (stereo not given) ?
EBI2 block: -2; APJ ag: 4; CXCR6 block: 6; CCR6 antagonist: 25; APJ antag: 0

What do the screens show for `COc1ccc(N2CCN(Cc3nc4cc(Cl)ccc4c(=O)[nH]3)CC2)cc1`?
EBI2 block: -14; APJ ag: -4; CXCR6 block: 6; CCR6 antagonist: -5; APJ antag: 7

Results for COc1ccc(N2CCN(c3cncc(C)n3)CC2)cc1 ?
EBI2 block: -5; CXCR6 block: -7

Results for Oc1cccc2cc3cccc(O)c3c(O)c12 ?
EBI2 block: -9; APJ ag: 18; CXCR6 block: -15; CCR6 antagonist: 31; APJ antag: -8

How did COc1cccc(N2CCN(C(=O)c3ccc4ccccc4c3)CC2)c1 do in these assays?
EBI2 block: 62*; APJ ag: -5; CXCR6 block: -19; CCR6 antagonist: 4; APJ antag: -4; EBI2 antag conf: 42; EBI2 agonist: 1; bGal cs: 5

How did Cc1onc(-c2c(Cl)cccc2Cl)c1C(=O)N=C(N)N1CCCC1 do in these assays?
EBI2 block: -1; APJ ag: 0; CXCR6 block: -4; CCR6 antagonist: 0; APJ antag: -17

How did COc1ccc(C(=O)CN2CC(C)SC2=Nc2ccc(Cl)cc2)cc1 (stereo not given) do in these assays?
EBI2 block: 44*; APJ ag: 0; CXCR6 block: 0; CCR6 antagonist: 24; APJ antag: 18; EBI2 antag conf: 27; EBI2 agonist: 0; bGal cs: 5

What do the screens show for `COc1ccc(NC(=S)NN(C)C(=S)Nc2ccc(OC)cc2)cc1`?
EBI2 block: 67*; APJ ag: -2; CXCR6 block: 2; CCR6 antagonist: 6; APJ antag: -27; EBI2 antag conf: 24; EBI2 agonist: 0; bGal cs: 0

How did CC(NC(=O)C1CCN(C(=O)Nc2ccccc2)CC1)c1ccc(Cl)cc1 (stereo not given) do in these assays?
EBI2 block: 46*; APJ ag: -1; CXCR6 block: -4; CCR6 antagonist: 5; APJ antag: 3; EBI2 antag conf: 32; EBI2 agonist: 2; bGal cs: 2

How did Nc1ccc2cc3[nH]c4cc(N)ccc4c3nc2c1 do in these assays?
EBI2 block: -4; CXCR6 block: -2; CCR6 antagonist: 3

How did O=C(NCCCCNC(=O)c1ccccc1Br)c1ccccc1Br do in these assays?
EBI2 block: -9; APJ ag: -3; CXCR6 block: 0; CCR6 antagonist: 1; APJ antag: 16

How did O=C(NCc1cccnc1)/C(=C/c1ccc(-c2cccc(C(F)(F)F)c2)o1)NC(=O)c1ccccc1 do in these assays?
EBI2 block: -10; APJ ag: 0; CXCR6 block: -4; CCR6 antagonist: -4; APJ antag: -2

Results for COc1ccc(C(=O)C(=O)N2CCC(c3ccccc3)CC2)cn1 ?
EBI2 block: 43*; EBI2 antag conf: 23; EBI2 agonist: 1; bGal cs: 6

How did O=C(CCC1CCCC1)NNC(=O)COc1ccc(Br)cc1 do in these assays?
EBI2 block: 79*; APJ ag: -1; CXCR6 block: 2; CCR6 antagonist: -1; APJ antag: 6; EBI2 antag conf: 37; EBI2 agonist: -1; bGal cs: -7

How did CN(C)CCCNC(=O)c1ccc(-c2cc3nc(NCc4cccnc4)n(C)c(=O)c3s2)cc1 do in these assays?
EBI2 block: -12; CXCR6 block: 15

How did O=C(NCCCCCCNC(=O)c1ccc(Br)s1)c1ccc(Br)s1 do in these assays?
EBI2 block: 23; APJ ag: -4; CXCR6 block: 7; CCR6 antagonist: 1; APJ antag: -1

How did CCOC(=O)C1=CCN(S(=O)(=O)c2ccccc2C)C1c1cccc(Cl)c1 (stereo not given) do in these assays?
EBI2 block: 61*; EBI2 antag conf: 44; EBI2 agonist: -1; bGal cs: -12

Results for CCOc1cc(N2CCOCC2)c(OCC)cc1NC(=O)C(NC(=O)c1c(F)cccc1F)C(C)C (stereo not given) ?
EBI2 block: -5; CXCR6 block: -13; CCR6 antagonist: 10

Results for O=C(CSc1nnc(COc2ccc(F)cc2)o1)N1c2ccccc2CCc2ccccc21 ?
EBI2 block: 51*; APJ ag: 1; CXCR6 block: 16; CCR6 antagonist: 15; APJ antag: 6; EBI2 antag conf: 24; EBI2 agonist: 0; bGal cs: 7

What do the screens show for `Cc1ccc(NC(=O)c2ccc(CSc3ccccn3)cc2)cc1`?
EBI2 block: 46*; APJ ag: -5; CXCR6 block: 0; CCR6 antagonist: 2; APJ antag: -3; EBI2 antag conf: 31; EBI2 agonist: -1; bGal cs: -14

How did N#Cc1nc(COc2ccccc2)oc1N1CCC(Cc2ccccc2)CC1 do in these assays?
EBI2 block: 70*; APJ ag: -4; CXCR6 block: 12; CCR6 antagonist: 13; APJ antag: -2; EBI2 antag conf: 20; EBI2 agonist: -1; bGal cs: -4

Results for CC12CCC(C)(O1)C1C(=O)N(c3nccs3)C(=O)C12 (stereo not given) ?
EBI2 block: 1; CXCR6 block: 8; CCR6 antagonist: 5
